Reference: ChEMBL document CHEMBL4002590, “Design and Synthesis of a Pan-Janus Kinase Inhibitor Clinical Candidate (PF-06263276) Suitable for Inhaled and Topical Delivery for the Treatment of Inflammatory Diseases of the Lungs and Skin” (J Med Chem, 2017)
Activity calls are given as the source filed them. The rule behind the calls is not given here.

Columns and labels:
[1] = target: Non-receptor tyrosine-protein kinase TYK2 (Homo sapiens, UniProt P29597); assay: Inhibition of Tyk2 (unknown origin) using peptide substrate preincubated for 60 mins followed by substrate addition and measured after 60 mins by microfluidic assay
Sequence of Non-receptor tyrosine-protein kinase TYK2 (P29597 whole entry): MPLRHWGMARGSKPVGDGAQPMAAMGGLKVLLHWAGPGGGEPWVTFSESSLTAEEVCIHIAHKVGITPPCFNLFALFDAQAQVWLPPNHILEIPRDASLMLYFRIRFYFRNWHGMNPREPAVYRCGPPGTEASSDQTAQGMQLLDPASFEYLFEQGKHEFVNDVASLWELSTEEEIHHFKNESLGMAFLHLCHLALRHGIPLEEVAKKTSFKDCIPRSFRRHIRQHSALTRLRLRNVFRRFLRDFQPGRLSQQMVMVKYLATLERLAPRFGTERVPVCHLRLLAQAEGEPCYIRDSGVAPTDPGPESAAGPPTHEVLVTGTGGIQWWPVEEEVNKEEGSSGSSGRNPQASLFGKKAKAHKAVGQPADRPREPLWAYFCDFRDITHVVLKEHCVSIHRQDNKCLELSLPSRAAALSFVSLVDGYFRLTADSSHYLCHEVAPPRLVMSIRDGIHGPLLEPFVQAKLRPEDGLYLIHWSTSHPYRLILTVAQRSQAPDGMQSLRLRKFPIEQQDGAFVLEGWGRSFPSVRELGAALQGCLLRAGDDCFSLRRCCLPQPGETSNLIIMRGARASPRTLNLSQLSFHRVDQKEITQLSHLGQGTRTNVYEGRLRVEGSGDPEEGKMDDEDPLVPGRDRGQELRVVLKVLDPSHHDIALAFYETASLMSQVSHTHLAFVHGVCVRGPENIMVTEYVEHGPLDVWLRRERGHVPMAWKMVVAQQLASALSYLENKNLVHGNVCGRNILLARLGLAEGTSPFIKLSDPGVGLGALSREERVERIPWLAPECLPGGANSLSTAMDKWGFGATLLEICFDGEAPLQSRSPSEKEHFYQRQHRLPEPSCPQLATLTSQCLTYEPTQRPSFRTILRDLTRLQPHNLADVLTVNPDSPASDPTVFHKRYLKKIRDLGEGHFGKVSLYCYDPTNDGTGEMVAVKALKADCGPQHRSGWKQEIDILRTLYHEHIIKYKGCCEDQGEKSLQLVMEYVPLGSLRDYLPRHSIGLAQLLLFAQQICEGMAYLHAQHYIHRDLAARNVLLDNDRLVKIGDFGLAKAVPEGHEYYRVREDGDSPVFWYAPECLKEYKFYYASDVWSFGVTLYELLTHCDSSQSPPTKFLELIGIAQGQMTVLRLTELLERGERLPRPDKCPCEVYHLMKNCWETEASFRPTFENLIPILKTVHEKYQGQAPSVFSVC
Procedure, shortened: (§1)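 Caliper microfluidic assay of peptide-substrate phosphorylation by the relevant JAK enzyme, run at 1 mM ATP; IC50 values are geometric means of at least three determinations.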

[2] = target: T1, Tyrosine-protein kinase JAK3 (Homo sapiens, UniProt P52333); assay: Inhibition of GST tagged human recombinant JAK3 catalytic domain expressed in baculovirus using peptide substrate preincubated for 60 mins followed by substrate addition and measured after 60 mins by microfluidic assay; procedure, shortened: as §1
T1 sequence (P52333 whole entry): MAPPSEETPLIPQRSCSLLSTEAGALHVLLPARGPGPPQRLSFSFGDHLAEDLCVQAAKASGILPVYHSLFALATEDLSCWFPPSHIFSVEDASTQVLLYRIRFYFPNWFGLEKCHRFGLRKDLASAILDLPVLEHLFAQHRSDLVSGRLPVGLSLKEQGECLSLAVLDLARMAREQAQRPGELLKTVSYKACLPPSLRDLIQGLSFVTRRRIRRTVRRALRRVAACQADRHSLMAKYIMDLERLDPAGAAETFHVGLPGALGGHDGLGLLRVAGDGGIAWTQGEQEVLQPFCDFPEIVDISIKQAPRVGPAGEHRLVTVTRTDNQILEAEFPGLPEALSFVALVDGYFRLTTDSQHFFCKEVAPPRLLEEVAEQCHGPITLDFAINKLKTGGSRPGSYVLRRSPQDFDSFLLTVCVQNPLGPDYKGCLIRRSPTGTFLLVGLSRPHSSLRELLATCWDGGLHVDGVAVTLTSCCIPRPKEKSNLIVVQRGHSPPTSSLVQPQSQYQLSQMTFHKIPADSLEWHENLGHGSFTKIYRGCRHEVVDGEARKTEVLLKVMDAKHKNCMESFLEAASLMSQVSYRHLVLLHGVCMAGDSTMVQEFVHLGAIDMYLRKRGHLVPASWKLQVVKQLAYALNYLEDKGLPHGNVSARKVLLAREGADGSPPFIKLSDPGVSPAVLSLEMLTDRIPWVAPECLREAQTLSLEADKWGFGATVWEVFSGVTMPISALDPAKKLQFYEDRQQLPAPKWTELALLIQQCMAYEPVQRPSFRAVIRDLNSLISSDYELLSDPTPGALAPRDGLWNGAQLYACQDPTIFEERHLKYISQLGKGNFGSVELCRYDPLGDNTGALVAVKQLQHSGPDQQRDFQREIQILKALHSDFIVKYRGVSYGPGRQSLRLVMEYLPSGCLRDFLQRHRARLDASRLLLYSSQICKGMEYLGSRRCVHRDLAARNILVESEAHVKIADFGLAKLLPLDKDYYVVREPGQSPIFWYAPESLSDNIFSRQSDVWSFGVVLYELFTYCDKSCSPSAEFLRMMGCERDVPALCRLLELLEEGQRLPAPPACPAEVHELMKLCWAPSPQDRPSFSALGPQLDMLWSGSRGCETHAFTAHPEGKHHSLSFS

[3] = target: Tyrosine-protein kinase JAK2 (Homo sapiens, UniProt O60674); assay: Inhibition of GST tagged human recombinant JAK2 catalytic domain expressed in baculovirus using peptide substrate preincubated for 60 mins followed by substrate addition and measured after 60 mins by microfluidic assay; procedure, shortened: as §1
Sequence of Tyrosine-protein kinase JAK2 (O60674 whole entry, the tested form may be a part): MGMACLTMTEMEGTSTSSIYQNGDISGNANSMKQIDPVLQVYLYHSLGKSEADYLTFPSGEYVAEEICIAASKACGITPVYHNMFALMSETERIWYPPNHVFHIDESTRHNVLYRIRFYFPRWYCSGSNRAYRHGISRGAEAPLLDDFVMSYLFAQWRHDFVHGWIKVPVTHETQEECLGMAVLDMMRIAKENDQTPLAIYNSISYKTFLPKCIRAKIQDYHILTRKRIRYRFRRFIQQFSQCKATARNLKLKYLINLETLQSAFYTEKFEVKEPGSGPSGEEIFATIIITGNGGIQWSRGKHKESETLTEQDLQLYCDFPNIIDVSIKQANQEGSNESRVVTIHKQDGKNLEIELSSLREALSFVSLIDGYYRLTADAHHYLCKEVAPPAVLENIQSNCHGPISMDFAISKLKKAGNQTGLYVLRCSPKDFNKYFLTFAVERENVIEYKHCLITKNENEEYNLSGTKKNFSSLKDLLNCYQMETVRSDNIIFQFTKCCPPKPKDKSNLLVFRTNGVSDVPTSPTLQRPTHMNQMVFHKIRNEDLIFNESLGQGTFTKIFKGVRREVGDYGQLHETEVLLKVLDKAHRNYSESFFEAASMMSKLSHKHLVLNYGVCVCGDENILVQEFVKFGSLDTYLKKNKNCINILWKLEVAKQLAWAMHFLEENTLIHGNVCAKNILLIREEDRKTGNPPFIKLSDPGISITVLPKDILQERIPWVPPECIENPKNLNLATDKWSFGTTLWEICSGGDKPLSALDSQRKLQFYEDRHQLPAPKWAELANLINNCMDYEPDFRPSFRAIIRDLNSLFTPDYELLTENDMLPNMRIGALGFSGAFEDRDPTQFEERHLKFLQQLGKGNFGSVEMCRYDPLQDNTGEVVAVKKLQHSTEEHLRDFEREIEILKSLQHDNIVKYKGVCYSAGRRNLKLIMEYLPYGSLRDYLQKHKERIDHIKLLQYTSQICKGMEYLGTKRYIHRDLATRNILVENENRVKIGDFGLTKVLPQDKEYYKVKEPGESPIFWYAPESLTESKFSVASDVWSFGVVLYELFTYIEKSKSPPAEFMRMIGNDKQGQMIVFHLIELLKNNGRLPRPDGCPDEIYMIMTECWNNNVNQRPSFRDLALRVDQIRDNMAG

[4] = target: Tyrosine-protein kinase JAK1 (Homo sapiens, UniProt P23458); assay: Inhibition of GST tagged human recombinant JAK1 catalytic domain expressed in baculovirus using peptide substrate preincubated for 60 mins followed by substrate addition and measured after 60 mins by microfluidic assay
Sequence of Tyrosine-protein kinase JAK1 (P23458 whole entry, the tested form may be a part): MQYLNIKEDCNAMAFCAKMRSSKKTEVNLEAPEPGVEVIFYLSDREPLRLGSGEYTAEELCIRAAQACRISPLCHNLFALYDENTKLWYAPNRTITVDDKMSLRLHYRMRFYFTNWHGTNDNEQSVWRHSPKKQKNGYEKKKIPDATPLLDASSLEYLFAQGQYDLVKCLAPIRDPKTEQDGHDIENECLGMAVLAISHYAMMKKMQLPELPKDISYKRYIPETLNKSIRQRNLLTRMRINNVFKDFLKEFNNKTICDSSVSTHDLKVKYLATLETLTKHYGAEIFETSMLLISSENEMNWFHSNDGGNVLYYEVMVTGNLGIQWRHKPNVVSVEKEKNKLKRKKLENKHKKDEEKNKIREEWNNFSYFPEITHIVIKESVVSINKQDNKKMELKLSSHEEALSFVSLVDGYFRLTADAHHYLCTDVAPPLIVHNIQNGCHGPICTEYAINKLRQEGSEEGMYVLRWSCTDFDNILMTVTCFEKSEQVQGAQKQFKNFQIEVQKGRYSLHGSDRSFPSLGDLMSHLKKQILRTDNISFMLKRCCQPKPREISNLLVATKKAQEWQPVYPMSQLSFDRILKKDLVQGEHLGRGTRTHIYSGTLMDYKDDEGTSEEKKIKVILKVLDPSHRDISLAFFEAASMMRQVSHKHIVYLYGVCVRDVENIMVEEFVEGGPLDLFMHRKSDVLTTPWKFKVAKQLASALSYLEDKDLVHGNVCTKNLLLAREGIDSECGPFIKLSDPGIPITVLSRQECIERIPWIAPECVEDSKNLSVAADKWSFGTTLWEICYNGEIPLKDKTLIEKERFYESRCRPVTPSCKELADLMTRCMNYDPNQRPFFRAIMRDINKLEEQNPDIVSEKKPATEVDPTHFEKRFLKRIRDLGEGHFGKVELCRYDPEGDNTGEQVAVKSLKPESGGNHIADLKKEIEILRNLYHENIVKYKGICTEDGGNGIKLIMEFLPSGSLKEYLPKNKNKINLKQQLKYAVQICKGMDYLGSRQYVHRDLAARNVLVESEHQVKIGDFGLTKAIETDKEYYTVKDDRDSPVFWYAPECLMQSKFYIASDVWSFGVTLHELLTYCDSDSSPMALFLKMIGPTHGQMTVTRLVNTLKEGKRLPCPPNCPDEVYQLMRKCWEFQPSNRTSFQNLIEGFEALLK

[5] = target: T2, Janus Kinase (JAK) (Homo sapiens, UniProt P52333+P23458+O60674+P29597); assay: Inhibition of JAK in human PBMC assessed as reduction in human recombinant IL-2/mouse anti-human CD3 stimulated IFNgamma production preincubated for 1 hr followed by IL2/CD3 stimulation measured after 18 hrs by ELISA
T2 sequence (O60674 whole entry, looked up, one chain of several): as the sequence (O60674 whole entry, the tested form may be a part) above
T2 sequence (P23458 whole entry, looked up, one chain of several): as the sequence (P23458 whole entry, the tested form may be a part) above
T2 sequence (P29597 whole entry, looked up, one chain of several): as the sequence (P29597 whole entry) above
Procedure, shortened: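 Primary PBMCs stimulated with IL-2; inhibition of IFNγ release measured. IC50 values are geometric means of at least three determinations.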

[6] = tested on: Liver; assay: Metabolic stability in human liver microsomes assessed per mg protein; type: ADME, microsome
Procedure, shortened: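 Metabolic stability measured as turnover in human liver microsomes.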

[7] = Thermodynamic solubility of the compound in pH 7.4 water buffer using crystalline solid sample; type: physicochemical; details: read-out: Therm_solubility
Procedure, shortened: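 Thermodynamic solubility measured from crystalline solid in water buffered at pH 7.4.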

[8] = Drug metabolism in human liver microsomes assessed as UGT-mediated compound glucuronidation per mg protein in presence of microsomal activator Brij58 and cofactor UDPGA; type: ADME
Procedure, shortened: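 Human liver microsomes supplemented with the activator Brij58 and cofactor UDPGA, NADPH omitted, to measure phase II glucuronidation turnover.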

[9] = target: T2, Janus Kinase (JAK)
[10] = target: T2, Janus Kinase (JAK); assay: Inhibition of JAK in human PBMC assessed as reduction in human recombinant IL-2/ mouse anti-human CD3 stimulated STAT5 phosphorylation at tyrosine residue preincubated for 1 hr followed by IL2/CD3 stimulation after 30 mins by immunofluorescence assay
[11] = target: T2, Janus Kinase (JAK); assay: Inhibition of JAK in human PBMC assessed as reduction in human recombinant IL-2/ mouse anti-human CD3 stimulated STAT5 phosphorylation at tyrosine residue at 10-fold IC50 preincubated for 1 hr followed by compound washout and subsequent IL2/CD3 stimulation measured after 30 mins by immunofluorescence assay
Procedure, shortened: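 PBMC wash-out format: cells exposed to compound for 1 h at 10-fold IC50, washed extensively, then pSTAT5 response to IL-2 stimulation followed over time to give a recovery T1/2.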

[12] = target: T3, Tyrosine-protein kinase JAK3 (Homo sapiens) (UniProt P52333); assay: Inhibition of GST tagged human recombinant JAK3 catalytic domain expressed in baculovirus assessed as time taken for inhibition to reverse by 50% by dilution recovery based microfluidic mobility shift assay
T3 sequence (whole entry): T1 sequence (P52333 whole entry)
Procedure, shortened: (§2)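 JAK3 inhibition kinetics measured by continuous dilution-recovery in a microfluidic mobility shift format; offset rate (min−1) converted to a recovery T1/2.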

[13] = target: T3, Tyrosine-protein kinase JAK3 (Homo sapiens); assay: Inhibition of GST tagged human recombinant JAK3 catalytic domain expressed in baculovirus assessed as offset rate by dilution recovery based microfluidic mobility shift assay; procedure, shortened: as §2

| Compound | IC50 [1] [nM] | IC50 [2] [nM] | IC50 [3] [nM] | IC50 [4] [nM] | IC50 [5] [nM] | Stability [6] [µL/min] | solubility thermodynamic [7] | Drug metabolism [8] [µL/min] | T1/2 [9] [h] | IC50 [10] [nM] | inhibition [11] | T1/2 [12] [h] | K [13] [min⁻¹] |
| --- | --- | --- | --- | --- | --- | --- | --- | --- | --- | --- | --- | --- | --- |
| CC(C)c1cc(O)ccc1-c1ccc2c(-c3nc4ccccc4[nH]3)n[nH]c2c1 | 392 | 293 | 79.6 | 26.8 | 250.3 | – | – | – | – | – | – | – | – |
| CCc1cc(O)ccc1-c1ccc2c(-c3nc4c([nH]3)CN(C(C)=O)CC4)n[nH]c2c1 | 22.7 | 7.1 | 3.3 | 0.5 | 4.5 | 42 | 10 to 20 µM | 5.5 | – | – | – | – | – |
| CCc1cc(O)c(F)cc1-c1ccc2c(-c3nc4c([nH]3)CN(Cc3ccccc3)CC4)n[nH]c2c1 | 57.5 | 31 | 15.9 | 1.8 | 30.4 | 75 | – | > 360 | – | – | – | – | – |
| CCc1cc(O)ccc1-c1ccc2c(-c3nc4c([nH]3)CCN(C(=O)c3cnc(N5CCCCC5)cn3)C4)n[nH]c2c1 | – | – | – | – | – | – | – | 17 | – | – | – | – | – |
| Oc1cccc(-c2ccc3c(-c4nc5ccccc5[nH]4)n[nH]c3c2)c1 | 291 | 493 | 101 | 68.6 | 572.7 | – | – | – | – | – | – | – | – |
| CCc1c(-c2ccc3c(-c4nc5ccccc5[nH]4)n[nH]c3c2)ccc(O)c1F | – | – | – | – | 204.8 | – | – | 46 | – | – | – | – | – |
| CCc1cc(O)ccc1-c1ccc2c(-c3ncc[nH]3)n[nH]c2c1 | 4.6 | 0.8 | 0.8 | 0.9 | 10.4 | – | 4.1 µM | – | – | – | – | – | – |
| CCc1cc(O)c(F)cc1-c1ccc2c(-c3nc4c([nH]3)CCN(C(=O)c3ccc(F)cc3)C4)n[nH]c2c1 | 0.8 | 1.7 | 0.3 | < 0.1 | 35 | 48 | – | 37 | – | – | – | – | – |
| CCc1cc(O)c(F)cc1-c1ccc2c(-c3nc4ccccc4[nH]3)n[nH]c2c1 | 15.3 | 16.7 | 7.9 | 0.8 | 47.9 | – | – | > 360 | 3.5 | – | – | – | – |
| CCc1cc(O)ccc1-c1ccc2c(-c3nc4c([nH]3)CN(S(C)(=O)=O)CC4)n[nH]c2c1 | 25.1 | 1.3 | 5.6 | 1.3 | 39.1 | 18 | – | 7.3 | – | – | – | – | – |

More lines, now with the values ahead:

| IC50 [1] [nM] | IC50 [2] [nM] | IC50 [3] [nM] | IC50 [4] [nM] | IC50 [5] [nM] | Stability [6] [µL/min] | solubility thermodynamic [7] | Drug metabolism [8] [µL/min] | T1/2 [9] [h] | IC50 [10] [nM] | inhibition [11] | T1/2 [12] [h] | K [13] [min⁻¹] | Compound |
| --- | --- | --- | --- | --- | --- | --- | --- | --- | --- | --- | --- | --- | --- |
| 437 | 166 | 17.3 | 9.7 | 75.4 | – | – | – | – | – | – | – | – | CCCc1cc(O)ccc1-c1ccc2c(-c3nc4ccccc4[nH]3)n[nH]c2c1 |
| 816 | 418 | 58.8 | 60 | 277.8 | – | 0.5 µM | – | 4.5 | – | – | – | – | CCc1cc(O)ccc1-c1ccc2c(C(=O)Nc3ccc(C)nc3)n[nH]c2c1 |
| 796 | 125 | 40.9 | 7.5 | 9.1 | – | 14 µM | – | – | – | – | – | – | CCc1cc(O)ccc1-c1ccc2c(C(=O)NC)n[nH]c2c1 |
| 1630 | 139 | 124 | 37.5 | – | 82 | – | < 3.5 | – | 27 | inactive | – | – | C[C@@H]1CCN(C(=O)N2CCCC2)C[C@@H]1N(C)c1ncnc2[nH]ccc12 |
| 20.1 | 2.9 | 6.4 | 2.1 | 18.6 | 56 | 10 to 20 µM | < 1.9 | – | – | – | – | – | CCc1cc(O)ccc1-c1ccc2c(-c3nc4c([nH]3)CN(C)CC4)n[nH]c2c1 |
| 54.5 | 4.3 | 4.2 | 1.7 | 19.1 | – | 15 µM | – | – | – | – | – | – | CCc1cc(O)ccc1-c1ccc2c(C(N)=O)n[nH]c2c1 |
| 959 | 34.1 | 21.2 | 2.3 | – | 131 | 20 µg/mL | > 200 | – | 343 | inactive | 0.467 | 0.024 | C[C@@H]1CCN(C(=O)N2CC[C@@H](S(=O)(=O)c3cccc(O)c3)C2)C[C@@H]1N(C)c1ncnc2[nH]ccc12 |
| > 10000 | > 10000 | > 10000 | 2760 | > 10000 | – | – | – | – | – | – | – | – | CCc1cc(O)ccc1-c1ccc2c(C(=O)N(C)C)n[nH]c2c1 |
